According to article PMC5598404 (Toxicology Reports, 2015):

How the values were obtained:
[1] = system: human breast cancer Sk-Br-3 cells; assay: CytoTox 96 Non-Radioactive Cytotoxicity Assay, breast cancer Sk-Br-3 cells; format: cell-based
Outline: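 Sk-Br-3 cells (ATCC) were kept in ATCC-formulated medium under 5% CO2 at 37 °C, plated at 10,000 cells/well and grown to 70–80% confluence. They were then exposed for 24 h or 48 h to test compounds from DMSO stocks at 400, 200, 100, 50 and 25 μg/mL. Cells given 2% DMSO (final) were the negative control. Cytotoxicity was read by CytoTox 96 kit in three independent experiments, each run in triplicate.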

[2] = system: human breast cancer MCF7 cells; assay: CytoTox 96 Non-Radioactive Cytotoxicity Assay, breast cancer MCF7 cells; format: cell-based; conditions: MCF7, 12.5-200 μg/mL, 24 h and 48 h
Outline: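 MCF7 cells from ATCC, grown in ATCC-formulated medium at 37 °C and 5% CO2. Seeded at 10,000 cells/well and grown to 70–80% confluence. Test compounds (DMSO stocks) were added at 200, 100, 50, 25 and 12.5 μg/mL (≈ μM, MW ~1000) for 24 h and 48 h. Negative control was 2% final DMSO. Read by CytoTox 96 kit; three independent experiments, each in triplicate.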

[3] = contain methionine sulfoxide in their ring; cited from earlier work

## NαC-[Met-Leu-Val-Phe-Pro-Leu-Phe-Ile] (head to tail) [[MetO]-LOB1, [1-8-NαC],[1-Rs,Ss-MetO]-linusorb-B1]
[1]; Sk-Br-3, 24 h exposure, 400 μg/mL, three independent experiments in triplicate
  Cytotoxicity towards Sk-Br-3 cells, 24 h, 400 μg/mL: 28%
[1]; Sk-Br-3, 24 h exposure, 25-400 μg/mL
  Concentration dependence of cytotoxicity towards Sk-Br-3 cells: only showed cytotoxicity at 400 μg/mL
[1]; Sk-Br-3, 48 h exposure, 400 μg/mL, three independent experiments in triplicate
  Cytotoxicity towards Sk-Br-3 cells, 48 h, 400 μg/mL: maintained their respective cytotoxicity
[2]
  Effect on MCF7 cells (in words): small cytoprotective effects
[3]
  Relative hydrophobicity of methionine sulfoxide LOBs: less hydrophobic than their methionine containing counterparts
